Source: ChEMBL document CHEMBL1221191, “Inhibitors of Polo-like kinase reveal roles in spindle-pole maintenance” (Nat Chem Biol, 2006)
The source made the active and inactive calls. No cut-off for these calls is given here.

Columns and labels:
[1] = biological target: Serine/threonine-protein kinase PLK1 (Homo sapiens, UniProt P53350)
S2 [2] = assay: Antimitotic activity against Drosophila melanogaster S2 cells assessed as nucleated microtubule at 20 nM in presence of high speed cytoplasmic supernatant; type: functional, cell-based
Method in brief: (§1)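 Centrosomes partially purified from Drosophila embryos, some stripped with 1 M KI. Compound (10 or 20 nM; 0.1% DMSO carrier) incubated 20 min at 25 °C with centrosomes or with high-speed embryonic cytoplasmic supernatant, then microtubule nucleation assayed with rhodamine-labelled tubulin. Staining for γ-tubulin, MPM2 epitope, Asp and centrosomin. MPM2 also checked by western blot of treated supernatant.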

S2 [3] = assay: Antimitotic activity against Drosophila melanogaster S2 cells assessed as loss of gamma-tubulin at 20 nM by immunostaining; type: functional, cell-based
Method in brief: as §1

S2 [4] = assay: Antimitotic activity against Drosophila melanogaster S2 cells assessed as loss of MPM2 epitope from centrosome at 20 nM by immunostaining; type: functional, cell-based
Method in brief: as §1

S2 [5] = assay: Inhibition of […]-mediated gamma-TuRc recruitment in Drosophila melanogaster S2 cells at 20 nM in presence of high-speed supernatant of syncytial embryo cytoplasam; type: cell-based
Method in brief: as §1

Drosophila melanogaster = assay: Inhibition of […]-mediated Asp protein recruitment in Drosophila melanogaster S2 at 20 nM in presence of high-speed supernatant of syncytial embryo cytoplasam
Method in brief: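 Centrosomes partially purified from D. melanogaster embryos were salt-stripped with 1 M KI. They were then incubated with rhodamine-labeled tubulin and high-speed embryonic cytoplasmic supernatant. The supernatant was pretreated with compound (20 nM) or 0.1% DMSO for 20 min at 25 °C. Preparations were immunostained for centrosomin, γ-tubulin, Asp and the MPM2 phosphoepitope, and microtubule nucleation was scored.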

S2 [6] = assay: Antimitotic activity against Drosophila melanogaster S2 cells cytosolic extract assessed as loss of MPM2 epitope; type: functional, cell-based
Method in brief: as §1

[7] = biological target: Cyclin-dependent kinase 2/cyclin E1 (Homo sapiens, UniProt P24941); assay: Inhibition of CDK2/Cyclin E; type: protein-complex assay
[8] = biological target: Cyclin-dependent kinase 2/cyclin A (Homo sapiens, UniProt P24941); assay: Inhibition of CDK2/Cyclin A; type: protein-complex assay
[9] = biological target: Cyclin-dependent kinase 1/cyclin B1 (Homo sapiens, UniProt P06493); assay: Inhibition of CDK1/Cyclin B; type: protein-complex assay
Chain of Cyclin-dependent kinase 1/cyclin B1 (P06493 whole entry): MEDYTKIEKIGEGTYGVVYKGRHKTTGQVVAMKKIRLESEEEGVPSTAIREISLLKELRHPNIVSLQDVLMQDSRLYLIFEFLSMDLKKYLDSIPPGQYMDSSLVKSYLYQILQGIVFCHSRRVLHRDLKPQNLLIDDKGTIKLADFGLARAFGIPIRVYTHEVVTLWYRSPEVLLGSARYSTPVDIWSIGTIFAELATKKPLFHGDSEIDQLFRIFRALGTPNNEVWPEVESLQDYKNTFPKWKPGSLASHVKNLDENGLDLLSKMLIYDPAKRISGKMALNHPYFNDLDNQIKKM
Chain of Cyclin-dependent kinase 1/cyclin B1 (P14635 whole entry, further chain): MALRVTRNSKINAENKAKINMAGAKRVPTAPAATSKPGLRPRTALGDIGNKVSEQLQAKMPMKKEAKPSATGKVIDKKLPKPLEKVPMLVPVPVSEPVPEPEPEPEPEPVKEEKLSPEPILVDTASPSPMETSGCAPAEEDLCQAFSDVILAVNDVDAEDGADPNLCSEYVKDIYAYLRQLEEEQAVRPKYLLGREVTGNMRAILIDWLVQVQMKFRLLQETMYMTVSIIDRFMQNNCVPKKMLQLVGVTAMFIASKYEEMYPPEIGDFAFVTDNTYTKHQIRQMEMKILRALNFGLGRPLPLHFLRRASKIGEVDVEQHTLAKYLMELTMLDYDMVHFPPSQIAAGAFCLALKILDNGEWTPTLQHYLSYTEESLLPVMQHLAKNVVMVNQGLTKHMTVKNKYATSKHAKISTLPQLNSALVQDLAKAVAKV

[10] = biological target: Cyclin-dependent kinase 4/cyclin D1 (Homo sapiens, UniProt P11802); assay: Inhibition of CDK4/Cyclin D1; type: protein-complex assay
Chain of Cyclin-dependent kinase 4/cyclin D1 (P11802 whole entry): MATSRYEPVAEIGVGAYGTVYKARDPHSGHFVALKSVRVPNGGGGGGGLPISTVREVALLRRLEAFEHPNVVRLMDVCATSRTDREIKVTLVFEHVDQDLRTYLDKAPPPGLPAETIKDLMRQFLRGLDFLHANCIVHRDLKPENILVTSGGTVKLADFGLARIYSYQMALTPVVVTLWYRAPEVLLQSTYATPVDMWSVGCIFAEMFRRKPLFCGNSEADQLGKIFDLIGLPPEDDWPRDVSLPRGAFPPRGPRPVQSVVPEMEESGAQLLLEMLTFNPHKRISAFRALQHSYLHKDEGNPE
Chain of Cyclin-dependent kinase 4/cyclin D1 (P24385 whole entry, further chain): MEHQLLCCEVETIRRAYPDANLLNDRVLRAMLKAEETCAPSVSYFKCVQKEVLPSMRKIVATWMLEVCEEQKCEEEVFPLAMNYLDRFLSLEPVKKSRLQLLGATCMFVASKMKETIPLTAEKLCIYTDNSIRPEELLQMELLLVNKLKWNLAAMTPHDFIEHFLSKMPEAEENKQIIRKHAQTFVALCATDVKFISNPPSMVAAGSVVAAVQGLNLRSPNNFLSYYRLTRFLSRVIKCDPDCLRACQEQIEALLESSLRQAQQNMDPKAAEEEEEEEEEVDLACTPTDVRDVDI

[11] = biological target: Cyclin-dependent kinase 7/ cyclin H (Homo sapiens, UniProt P50613); assay: Inhibition of CDK7/Cyclin H; type: protein-complex assay
Chain of Cyclin-dependent kinase 7/ cyclin H (P51946 whole entry): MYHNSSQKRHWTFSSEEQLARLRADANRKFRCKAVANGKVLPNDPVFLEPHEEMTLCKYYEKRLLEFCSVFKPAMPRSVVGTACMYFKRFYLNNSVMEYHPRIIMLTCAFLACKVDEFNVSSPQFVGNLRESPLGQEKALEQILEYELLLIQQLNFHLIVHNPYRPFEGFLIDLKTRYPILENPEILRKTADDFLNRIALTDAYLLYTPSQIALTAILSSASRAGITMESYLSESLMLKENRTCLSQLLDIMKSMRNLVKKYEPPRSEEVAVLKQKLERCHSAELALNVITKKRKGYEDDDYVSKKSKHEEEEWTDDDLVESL
Chain of Cyclin-dependent kinase 7/ cyclin H (P50613 whole entry): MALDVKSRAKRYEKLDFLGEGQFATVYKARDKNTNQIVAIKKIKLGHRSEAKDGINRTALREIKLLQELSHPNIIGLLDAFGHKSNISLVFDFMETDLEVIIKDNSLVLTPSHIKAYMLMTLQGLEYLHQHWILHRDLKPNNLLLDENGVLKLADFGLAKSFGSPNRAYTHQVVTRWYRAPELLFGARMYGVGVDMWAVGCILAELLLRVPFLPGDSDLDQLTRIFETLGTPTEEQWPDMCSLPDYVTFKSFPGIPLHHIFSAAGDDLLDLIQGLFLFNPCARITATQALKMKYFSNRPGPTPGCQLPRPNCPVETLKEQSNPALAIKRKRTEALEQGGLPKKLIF

CDK9/cyclin T1 = CDK9/cyclin T1 (Homo sapiens, UniProt P50750); assay: Inhibition of CDK9/Cyclin T; type: protein-complex assay
Chain of CDK9/cyclin T1 (O60563 whole entry): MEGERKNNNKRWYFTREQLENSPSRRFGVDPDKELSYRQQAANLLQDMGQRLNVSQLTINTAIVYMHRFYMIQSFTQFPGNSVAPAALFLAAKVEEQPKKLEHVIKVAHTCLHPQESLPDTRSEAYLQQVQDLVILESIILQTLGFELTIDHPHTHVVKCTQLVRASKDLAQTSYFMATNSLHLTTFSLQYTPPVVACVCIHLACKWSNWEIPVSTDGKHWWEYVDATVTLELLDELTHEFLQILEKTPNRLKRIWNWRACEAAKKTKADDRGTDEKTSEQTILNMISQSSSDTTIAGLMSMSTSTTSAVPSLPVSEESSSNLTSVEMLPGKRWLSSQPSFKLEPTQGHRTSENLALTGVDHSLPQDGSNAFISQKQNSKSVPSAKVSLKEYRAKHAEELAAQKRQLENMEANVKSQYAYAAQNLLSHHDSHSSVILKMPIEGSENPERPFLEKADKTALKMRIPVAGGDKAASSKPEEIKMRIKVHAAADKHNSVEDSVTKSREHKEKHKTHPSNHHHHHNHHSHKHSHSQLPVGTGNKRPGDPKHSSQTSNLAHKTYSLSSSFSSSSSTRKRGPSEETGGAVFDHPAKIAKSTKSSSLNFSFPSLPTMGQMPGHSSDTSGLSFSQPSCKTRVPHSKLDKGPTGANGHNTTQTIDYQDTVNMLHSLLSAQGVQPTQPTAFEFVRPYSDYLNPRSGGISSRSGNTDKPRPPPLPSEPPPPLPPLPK
Chain of CDK9/cyclin T1 (P50750 whole entry): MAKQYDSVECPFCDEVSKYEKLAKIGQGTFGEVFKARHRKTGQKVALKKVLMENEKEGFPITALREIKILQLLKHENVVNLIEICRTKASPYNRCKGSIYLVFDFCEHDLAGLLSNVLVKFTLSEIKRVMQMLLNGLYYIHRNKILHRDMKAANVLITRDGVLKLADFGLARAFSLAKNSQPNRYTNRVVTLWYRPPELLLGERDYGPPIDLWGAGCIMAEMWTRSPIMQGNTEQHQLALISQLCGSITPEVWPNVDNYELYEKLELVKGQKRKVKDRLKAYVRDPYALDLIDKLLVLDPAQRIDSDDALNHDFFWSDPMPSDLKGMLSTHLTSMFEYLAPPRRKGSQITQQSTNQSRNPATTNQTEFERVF

[12] = Inhibition of CK2
[13] = Inhibition of CamK2
[14] = Inhibition of MAPK/ERK
[15] = biological target: Protein kinase C alpha type (Homo sapiens, UniProt P17252); assay: Inhibition of PKCalpha
[16] = biological target: RAC-alpha serine/threonine-protein kinase (Homo sapiens, UniProt P31749); assay: Inhibition of Akt
[17] = biological target: Tyrosine-protein kinase ABL1 (Homo sapiens, UniProt P00519); assay: Inhibition of Abl
Chain of Tyrosine-protein kinase ABL1 (P00519 whole entry): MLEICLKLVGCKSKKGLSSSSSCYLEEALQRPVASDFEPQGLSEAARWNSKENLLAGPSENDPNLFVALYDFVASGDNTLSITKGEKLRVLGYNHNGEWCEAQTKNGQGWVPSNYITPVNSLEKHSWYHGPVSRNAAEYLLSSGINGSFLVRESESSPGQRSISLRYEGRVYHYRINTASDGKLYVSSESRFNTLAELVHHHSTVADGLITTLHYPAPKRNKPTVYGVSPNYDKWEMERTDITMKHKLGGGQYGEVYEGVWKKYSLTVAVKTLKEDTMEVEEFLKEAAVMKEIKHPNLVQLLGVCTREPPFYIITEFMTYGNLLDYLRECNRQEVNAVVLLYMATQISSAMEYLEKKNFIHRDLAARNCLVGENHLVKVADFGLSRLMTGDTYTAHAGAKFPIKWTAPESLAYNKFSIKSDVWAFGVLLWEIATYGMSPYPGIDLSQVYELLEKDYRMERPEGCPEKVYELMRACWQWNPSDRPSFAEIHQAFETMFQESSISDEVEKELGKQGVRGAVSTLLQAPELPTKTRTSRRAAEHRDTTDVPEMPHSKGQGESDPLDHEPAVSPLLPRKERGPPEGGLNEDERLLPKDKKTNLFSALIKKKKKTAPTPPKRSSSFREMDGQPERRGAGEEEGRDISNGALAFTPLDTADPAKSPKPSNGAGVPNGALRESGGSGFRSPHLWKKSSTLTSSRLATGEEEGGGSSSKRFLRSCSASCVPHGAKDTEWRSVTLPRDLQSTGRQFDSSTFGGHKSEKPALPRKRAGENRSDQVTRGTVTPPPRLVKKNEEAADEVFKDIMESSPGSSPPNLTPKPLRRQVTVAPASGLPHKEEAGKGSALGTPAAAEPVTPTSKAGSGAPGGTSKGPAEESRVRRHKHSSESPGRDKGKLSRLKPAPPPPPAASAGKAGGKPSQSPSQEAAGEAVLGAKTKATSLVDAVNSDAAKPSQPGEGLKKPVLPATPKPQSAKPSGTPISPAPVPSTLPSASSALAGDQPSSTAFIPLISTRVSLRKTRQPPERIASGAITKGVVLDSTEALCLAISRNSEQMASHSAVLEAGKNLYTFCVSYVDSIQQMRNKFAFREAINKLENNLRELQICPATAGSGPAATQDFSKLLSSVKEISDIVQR

[18] = biological target: Glycogen synthase kinase-3 alpha (Homo sapiens, UniProt P49840); assay: Inhibition of GSK3alpha
Aurora kinase A = Aurora kinase A (Homo sapiens, UniProt O14965); assay: Inhibition of Aurora A
[19] = Inhibition of PKA
[20] = Inhibition of P70S6K
[21] = biological target: Mitogen-activated protein kinase 11 (Homo sapiens, UniProt Q15759); assay: Inhibition of SAPK2
A549 = assay: Cytotoxicity against human A549 cells assessed as mitotic progression after 72 hrs by MTT assay; type: functional, cell-based; conditions: A549, 72 h
HeLa [22] = assay: Cytotoxicity against human HeLa cells assessed as mitotic progression after 72 hrs by MTT assay; type: functional, cell-based
HT-29 = assay: Cytotoxicity against human HT-29 cells assessed as mitotic progression after 72 hrs by MTT assay; type: functional, cell-based; conditions: HT-29, 72 h
HeLa [23] = assay: Antitumor activity against human HeLa cells assessed as shortened mitotic spindles at 10 uM after 24 hrs by immunostaining relative to control; type: functional, cell-based
Method in brief: (§2)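 HeLa cells treated 24 h with 10 or 25 μM compound or 0.1% DMSO, then fixed and stained for α-tubulin, γ-tubulin and DNA. Spindle length taken as pole-to-pole distance. Microtubule density judged from the immunostained spindles.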

HeLa [24] = assay: Antitumor activity against human HeLa cells assessed as shortened mitotic spindles at 25 uM after 24 hrs by immunostaining relative to control; type: functional, cell-based
Method in brief: as §2

HeLa [25] = assay: Antitumor activity against human HeLa cells assessed as change in kinetochore microtubules density at 25 uM after 24 hrs by immunostaining relative to control; type: functional, cell-based
Method in brief: as §2

[26] = Antimitotic activity against Drosophila melanogaster S2 cells assessed as bipolar spindles at 10 uM after 24 hrs by immunostaining relative to control; type: functional
Method in brief: (§3)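 Drosophila S2 cells exposed to 10 μM (24 h, fixed) or 25 μM (added at time 0 to cells already in mitosis) of compound, with 0.1% DMSO control. Fixed cells immunostained for α-tubulin, γ-tubulin and DNA. Live cells expressing GFP-tubulin filmed by spinning-disk confocal time-lapse at 25 ± 1 °C to follow spindle behaviour.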

[27] = biological target: Aurora kinase B (Drosophila melanogaster) (UniProt Q9VKN7); assay: Inhibition of Aurora B kinase in Drosophila melanogaster assessed as histone H3 phosphorylation at Ser10
S2 [28] = assay: Antimitotic activity against Drosophila melanogaster S2 cells assessed as collapsed spindles at 25 uM; type: functional, cell-based
Method in brief: as §3

S2 [29] = assay: Antimitotic activity against Drosophila melanogaster S2 cells expressing GFP-tubulin assessed as abnormal spindles at 25 uM; type: functional, cell-based
Method in brief: as §3

S2 [30] = assay: Antimitotic activity against Drosophila melanogaster S2 cells assessed as nucleated microtubule at 10 nM; type: functional, cell-based
Method in brief: as §1

S2 [31] = assay: Antimitotic activity against Drosophila melanogaster S2 cells assessed as nucleated microtubule at 20 nM; type: functional, cell-based
Method in brief: as §1

S2 [32] = assay: Inhibition of Plk1 in Drosophila melanogaster S2 cells at 20 nM; type: cell-based
[33] = biological target: Tyrosine-protein kinase CSK (Homo sapiens) (UniProt P41240); assay: Inhibition of CSK at 100 uM
[34] = biological target: Insulin receptor (Homo sapiens) (UniProt P06213); assay: Residual activity of IR at 100 uM relative to control
[35] = biological target: Tyrosine-protein kinase Yes (Homo sapiens) (UniProt P07947); assay: Residual activity of Yes at 100 uM relative to control
[36] = biological target: Serine/threonine-protein kinase Chk1 (Homo sapiens) (UniProt O14757); assay: Residual activity of Chk1 at 100 uM relative to control
[37] = biological target: Serine/threonine-protein kinase Chk2 (Homo sapiens) (UniProt O96017); assay: Residual activity of Chk2 at 100 uM relative to control
[38] = biological target: Dual specificity mitogen-activated protein kinase kinase 1 (Homo sapiens) (UniProt Q02750); assay: Residual activity of MEK1 at 100 uM relative to control
[39] = biological target: Dual specificity mitogen-activated protein kinase kinase 6 (Homo sapiens) (UniProt P52564); assay: Residual activity of MKK6 at 100 uM relative to control
[40] = biological target: Ribosomal protein S6 kinase alpha-5 (Homo sapiens) (UniProt O75582); assay: Residual activity of MSK1 at 100 uM relative to control
[41] = biological target: Ribosomal protein S6 kinase alpha-3 (Homo sapiens) (UniProt P51812); assay: Residual activity of Rsk2 at 100 uM relative to control
[42] = biological target: RAF proto-oncogene serine/threonine-protein kinase (Homo sapiens) (UniProt P04049); assay: Residual activity of c-RAF at 100 uM relative to control
[43] = biological target: Fibroblast growth factor receptor 3 (Homo sapiens) (UniProt P22607); assay: Residual activity of FGFR3 at 100 uM relative to control
[44] = biological target: Mitogen-activated protein kinase 12 (Homo sapiens) (UniProt P53778); assay: Residual activity of SAPK3 at 100 uM relative to control
[45] = biological target: Cyclin-dependent kinase 2/cyclin E1 (Homo sapiens) (UniProt P24864+P24941); assay: Residual activity of CDK2/E at 100 uM relative to control
[46] = biological target: Insulin-like growth factor 1 receptor (Homo sapiens) (UniProt P08069); assay: Residual activity of IGF-1R at 100 uM relative to control
[47] = Residual activity of SAPK2b at 100 uM relative to control
[48] = biological target: Inhibitor of nuclear factor kappa-B kinase subunit alpha (Homo sapiens) (UniProt O15111); assay: Residual activity of IKKalpha at 100 uM relative to control
[49] = biological target: Protein kinase C gamma type (Homo sapiens) (UniProt P05129); assay: Residual activity of PKCgamma at 100 uM relative to control
[50] = biological target: Protein kinase C beta type (Homo sapiens) (UniProt P05771); assay: Residual activity of PKCbeta2 at 100 uM relative to control
[51] = biological target: MAP kinase-activated protein kinase 2 (Homo sapiens) (UniProt P49137); assay: Residual activity of MAPKAP-K2 at 100 uM relative to control
[52] = biological target: Mitogen-activated protein kinase 9 (Homo sapiens) (UniProt P45984); assay: Residual activity of JNK2alpha2 at 100 uM relative to control
[53] = biological target: Platelet-derived growth factor receptor alpha (Homo sapiens) (UniProt P16234); assay: Residual activity of PDGFRalpha at 100 uM relative to control
[54] = biological target: Tyrosine-protein kinase CSK (Homo sapiens) (UniProt P41240); assay: Inhibition of CSK at 100 uM relative to control; values are per cent of control

Chain of Serine/threonine-protein kinase PLK1 (P53350 whole entry): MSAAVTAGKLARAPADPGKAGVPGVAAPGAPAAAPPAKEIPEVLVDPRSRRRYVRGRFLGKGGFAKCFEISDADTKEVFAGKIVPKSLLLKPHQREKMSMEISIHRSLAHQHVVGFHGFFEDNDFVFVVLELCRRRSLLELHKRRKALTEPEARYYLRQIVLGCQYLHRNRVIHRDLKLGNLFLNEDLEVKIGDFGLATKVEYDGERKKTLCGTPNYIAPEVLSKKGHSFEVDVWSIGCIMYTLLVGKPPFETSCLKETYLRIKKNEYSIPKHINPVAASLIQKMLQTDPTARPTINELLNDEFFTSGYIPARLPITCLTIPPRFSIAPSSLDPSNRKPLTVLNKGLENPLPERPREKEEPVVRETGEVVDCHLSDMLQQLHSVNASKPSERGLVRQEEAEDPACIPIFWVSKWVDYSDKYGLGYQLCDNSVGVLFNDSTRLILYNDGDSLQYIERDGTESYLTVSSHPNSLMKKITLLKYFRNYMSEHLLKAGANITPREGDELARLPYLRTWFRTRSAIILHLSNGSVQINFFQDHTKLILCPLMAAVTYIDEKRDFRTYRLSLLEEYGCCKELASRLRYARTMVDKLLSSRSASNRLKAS

## Cc1nc(N)sc1-c1ccnc(Nc2ccc(O)cc2)n1
[1]
  IC50: 25 µM

## NC(=O)c1sc2c([N+](=O)[O-])cc(SC(F)(F)F)cc2[n+]1[O-] [CYCLAPOLIN 1]
S2 [2]
  Activity: inactive
S2 [3]
  Activity: Active
S2 [4]
  Activity: Active
S2 [5]
  inhibition: inactive
Drosophila melanogaster
  inhibition: inactive
S2 [6]
  Activity: Active
[7]
  IC50: > 100 µM
[8]
  IC50: > 100 µM
[9]
  IC50: > 100 µM
[10]
  IC50: > 100 µM
[11]
  IC50: > 100 µM
CDK9/cyclin T1
  IC50: > 100 µM
[12]
  IC50: > 100 µM
[13]
  IC50: > 100 µM
[14]
  IC50: > 100 µM
[15]
  IC50: > 100 µM
[16]
  IC50: > 100 µM
[17]
  IC50: > 100 µM
[18]
  IC50: > 100 µM
Aurora kinase A
  IC50: > 100 µM
[19]
  IC50: > 100 µM
[20]
  IC50: > 100 µM
[21]
  IC50: > 100 µM
A549
  IC50: 14 µM
HeLa [22]
  IC50: 14 µM
HT-29
  IC50: 2.8 µM
HeLa [23]
  Activity: Active
HeLa [24]
  Activity: Active
HeLa [25]
  Activity: Active
[26]
  Activity: 80%
[27]
  inhibition: inactive
S2 [28]
  Activity: Active
S2 [29]
  Activity: Active
S2 [30]
  Activity: inactive
S2 [31]
  Activity: Active
S2 [32]
  inhibition: Active

## NNC(=O)c1sc2c([N+](=O)[O-])cc(C(F)(F)F)cc2[n+]1[O-] [CYCLAPOLIN 10]
A549
  IC50: 72.1 µM
HeLa [22]
  IC50: 53.6 µM
HT-29
  IC50: 50.5 µM

## Cc1nc(C)c(-c2ccnc(Nc3ccc(O)cc3)n2)s1
[1]
  IC50: 5 µM

## CNc1nc(C)c(-c2ccnc(Nc3ccc(O)cc3)n2)s1
[1]
  IC50: 10 µM

## NC(=O)c1sc2c([N+](=O)[O-])cc(C(F)(F)F)cc2[n+]1[O-] [CYCLAPOLIN 9]
[7]
  IC50: > 100 µM
[8]
  IC50: > 100 µM
[9]
  IC50: > 100 µM
[10]
  IC50: > 100 µM
[11]
  IC50: > 100 µM
CDK9/cyclin T1
  IC50: > 100 µM
[12]
  IC50: > 100 µM
[13]
  IC50: > 100 µM
[14]
  IC50: > 100 µM
[15]
  IC50: > 100 µM
[16]
  IC50: > 100 µM
[17]
  IC50: > 100 µM
[18]
  IC50: > 100 µM
Aurora kinase A
  IC50: > 100 µM
[19]
  IC50: > 100 µM
[20]
  IC50: > 100 µM
[21]
  IC50: > 100 µM
A549
  IC50: 24.8 µM
HeLa [22]
  IC50: 6.6 µM
HT-29
  IC50: 7.7 µM
[33]
  inhibition: < 50%
[34]
  residual activity: 107%
[35]
  residual activity: 108%
[36]
  residual activity: 111%
[37]
  residual activity: 97%
[38]
  residual activity: 96%
[39]
  residual activity: 88%
[40]
  residual activity: 106%
[41]
  residual activity: 105%
[42]
  residual activity: 108%
[43]
  residual activity: 83%
[44]
  residual activity: 120%
[45]
  residual activity: 88%
[46]
  residual activity: 98%
[47]
  residual activity: 94%
[48]
  residual activity: 115%
[49]
  residual activity: 117%
[50]
  residual activity: 82%
[51]
  residual activity: 96%
[52]
  residual activity: 106%
[53]
  residual activity: 108%
[54]
  residual activity: 45%
